From ChEMBL document CHEMBL1154198, “Chemical genetics of Plasmodium falciparum” (Nature, 2010)

What was measured:
Plasmodium falciparum [1] = experiment: ST_JUDE: Cytotoxicity against Plasmodium falciparum V1/S; assay type: functional, organism-based
[2] = ST_JUDE: Cytotoxicity using luciferase to measure ATP as an indicator of the viability of human epithelial embryonic kidney cells (HEK293); assay type: toxicity, cell-based
Plasmodium falciparum [3] = experiment: ST_JUDE: Cytotoxicity against Plasmodium falciparum D10 transfected with yeast DHOD; assay type: functional, organism-based
Plasmodium falciparum [4] = experiment: ST_JUDE: Cytotoxicity against Plasmodium falciparum SB-A6; assay type: functional, organism-based
[5] = ST_JUDE: Cytotoxicity using luciferase to measure ATP as an indicator of the viability of human epithelial hepatocellular carcinoma cells (HepG2); assay type: toxicity, cell-based
Plasmodium falciparum [6] = experiment: ST_JUDE: Cytotoxicity against Plasmodium falciparum W2; assay type: functional, organism-based
Toxoplasma gondii = experiment: ST_JUDE: Growth inhibition of to Toxoplasma gondii, in human U-2OS cells, as measured by luciferase.; assay type: functional, organism-based; conditions: RH, U2OS
Outline: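 T. gondii parasites engineered to express luciferase; drug sensitivity read by luminescence.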

Plasmodium falciparum [7] = experiment: ST_JUDE: Plasmodium falciparum 3D7 EC50 (uM) as measured by SYBR green dye; assay type: functional, organism-based
[8] = ST_JUDE: Cytotoxicity using luciferase to measure ATP as an indicator of the viability of human foreskin fibroblast cells (BJ); assay type: toxicity, cell-based
Plasmodium falciparum [9] = experiment: ST_JUDE: Cytotoxicity against Plasmodium falciparum K1; assay type: functional, organism-based
Outline: (§1)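 Asexual P. falciparum grown in human erythrocytes, exposed to compounds for 72 h, and growth read as the DNA quantity in treated versus control cultures. Dose-response run at 12 concentrations from 10 μM to 5 nM.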

Plasmodium falciparum [10] = experiment: ST_JUDE: Cytotoxicity against Plasmodium falciparum Dd2; assay type: functional, organism-based
Plasmodium falciparum [11] = experiment: ST_JUDE: Plasmodium falciparum K1 EC50 (uM) as measured by SYBR green dye; assay type: functional, organism-based
[12] = ST_JUDE: Cytotoxicity using luciferase to measure ATP as an indicator of the viability of human Burkitt''s lymphoma lymphoblast cells (Raji); assay type: toxicity, cell-based
Leishmania major = experiment: ST_JUDE: Cytotoxicity using Alamar Blue to measure viability of Leishmania major; assay type: functional, organism-based
Outline: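 L. major promastigotes; drug susceptibility read with Alamar Blue.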

Plasmodium falciparum [13] = experiment: ST_JUDE: Cytotoxicity against Plasmodium falciparum 3D7; assay type: functional, organism-based; outline: as §1
Trypanosoma brucei = experiment: ST_JUDE: Cytotoxicity using luciferase to measure ATP as an indicator of the viability of Trypanosoma brucei; assay type: functional, organism-based

Row | SMILES | EC50 (Plasmodium falciparum [1]) | EC50 [2] | EC50 (Plasmodium falciparum [3]) | EC50 (Plasmodium falciparum [4]) | EC50 [5] | EC50 (Plasmodium falciparum [6]) | EC50 (Toxoplasma gondii) | EC50 (Plasmodium falciparum [7]) | EC50 [8] | EC50 (Plasmodium falciparum [9]) | EC50 (Plasmodium falciparum [10]) | EC50 (Plasmodium falciparum [11]) | EC50 [12] | EC50 (Leishmania major) | EC50 (Plasmodium falciparum [13]) | EC50 (Trypanosoma brucei)
1 | COc1cc(OC)c(NC(=O)C2c3ccccc3C(=O)N(CC(C)C)C2c2cccs2)cc1Cl (centres undefined) | 0.131 µM | > 45.1 µM | 0.0719 µM | 0.0831 µM | > 45.1 µM | 0.016 µM | > 24.7 µM | 0.0205 µM | > 45.1 µM | 0.093 µM | 0.0548 µM | 0.0203 µM | > 45.1 µM | > 19.3 µM | 0.0473 µM | 7.71 µM
2 | C/C=C/c1n(C)c2ccccc2[n+]1C | 1.39 µM | > 40.2 µM | 0.701 µM | 1.07 µM | > 40.2 µM | 1.9 µM | > 22 µM | 1.5 µM | > 40.2 µM | 0.993 µM | 1.63 µM | 1.38 µM | > 40.2 µM | > 17.2 µM | 0.916 µM | > 38.6 µM
3 | CCCN(C(=O)C(=O)Nc1ccc2nc3n(c(=O)c2c1)CCCCC3)c1ccc(OCC)cc1 | 0.215 µM | > 47.3 µM | 0.22 µM | 0.346 µM | > 47.3 µM | 0.334 µM | > 25.9 µM | 0.673 µM | > 47.3 µM | 0.326 µM | 0.7 µM | 0.289 µM | > 47.3 µM | > 20.2 µM | 0.49 µM | > 45.3 µM
4 | COc1ccc(NC(=O)C2c3ccccc3C(=O)N(CC(C)C)C2c2cccs2)cc1Cl (centres undefined) | 0.244 µM | > 40.4 µM | 0.133 µM | 0.15 µM | > 40.4 µM | 0.555 µM | > 22.1 µM | 0.119 µM | > 40.4 µM | 0.134 µM | 0.167 µM | 0.139 µM | > 40.4 µM | > 17.3 µM | 0.117 µM | 2.63 µM
5 | CCOc1cc2c(cc1OCC)C(c1cc(Cl)ccc1O)NCC2 (centres undefined) | 1.32 µM | > 46.9 µM | 3.57 µM | 3.5 µM | 21 µM | 0.732 µM | > 25.7 µM | 0.898 µM | > 46.9 µM | 0.722 µM | 2.01 µM | 0.243 µM | > 46.9 µM | > 20.1 µM | 1.82 µM | 9.49 µM
6 | CCCn1c2c(c(=N)c3c1CCC3)CCCC2 | 7.63 µM | > 40.3 µM | > 10.4 µM | 3.61 µM | > 40.3 µM | > 10.4 µM | > 22.1 µM | 2.96 µM | > 40.3 µM | 3 µM | 1.97 µM | 3.02 µM | > 40.3 µM | 0.532 µM | 2.56 µM | > 38.7 µM
7 | Cc1ccc2c(c1)C=C/C(=C\c1sc3ccccc3[n+]1C)N2C | 0.147 µM | 6.53 µM | 0.192 µM | 0.322 µM | 2.25 µM | 0.0154 µM | 3.95 µM | 0.184 µM | 7.95 µM | 0.152 µM | 0.204 µM | 0.0857 µM | 0.74 µM | 0.0012 µM | 0.144 µM | 0.175 µM
8 | COc1cc(C2CC(=O)NC3=C2C(=O)CC(c2ccccc2Cl)C3)cc(Br)c1O (centres undefined) | 2.73 µM | > 54.2 µM | 1.93 µM | 2.45 µM | > 54.2 µM | 1.06 µM | > 29.7 µM | 1.28 µM | > 54.2 µM | 1.91 µM | 1.91 µM | 0.945 µM | > 54.2 µM | > 23.2 µM | 1.85 µM | 16.4 µM
9 | CN1C(=O)/C(=C\c2ccccc2Cl)Sc2ccc(C(=O)NC3CCN(Cc4ccccc4)CC3)cc21 | 3.97 µM | > 42.5 µM | 1.09 µM | 0.717 µM | 17.9 µM | > 10.9 µM | > 23.3 µM | 0.276 µM | > 42.5 µM | 2.91 µM | 1.15 µM | 0.254 µM | > 42.5 µM | > 18.2 µM | 1.74 µM | 3.47 µM
